For 4 molecules, Activity and IC50 results are on record in ChEMBL document CHEMBL4011600, “Identification of compounds with cytotoxic activity from the leaf of the Nigerian medicinal plant, Anacardium occidentale L. (Anacardiaceae)” (Bioorg Med Chem, 2017).

One may read the IC50 as the point on the concentration scale where inhibition reaches its midpoint.

Test [1] relates to HeLa. In words: Cytotoxicity against human HeLa cells assessed as reduction in cell viability after 48 hrs by Alamar blue staining based fluorescence assay. It is filed as functional. The essentials: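 HeLa cells seeded at 1×10^5 cells/ml in MEM with 10% FBS, 1% NEAA, 2 mM glutamine and 1% antibiotic-antimycotic, grown 24 h at 37°C under 5% CO2. Compounds then added for 48 h at concentrations up to 1.6 mM. Readings normalized to DMSO-only controls set at 100%.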
(Resazurin is reduced to fluorescent resorufin, in cell work by metabolically active cells.)

The test system of test [2] is HeLa. In words: Induction of morphological changes in human HeLa cells assessed as loss of cells by microscopic method. Format: functional, cell-based. A digest of the protocol:
(§1)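 HeLa cells seeded at 1×10^5 cells/ml and grown for 24 h at 37°C under 5% CO2, then exposed to compounds for 48 h. Cell loss and rounding of the remaining cells were judged against DMSO-treated controls by inverted phase microscopy at ×10 magnification, with camera images taken after treatment.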

Test [3] deals with HeLa. Briefly: Induction of morphological changes in human HeLa cells assessed as cell rounding by microscopic method. Format: functional, cell-based. The essentials:
as §1

The test system of test [4] is HeLa. Briefly: Cytotoxicity against human HeLa cells assessed as reduction in cell viability at 1 uM after 48 hrs by Alamar blue staining based fluorescence assay relative to control. Format: functional. A digest of the protocol: (§2)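 HeLa cells seeded at 1×10^5 cells/ml in MEM with 10% FBS, 1% NEAA, 2 mM glutamine and 1% antibiotic-antimycotic, grown 24 h at 37°C under 5% CO2. Compounds then added for 48 h at concentrations up to 1.6 mM. Alamar blue applied for 3 h, plates cooled to room temperature, fluorescence read at ex 544, em 590 nm. Readings normalized to DMSO-only controls set at 100%. IC50 taken from concentration-response curve fits, mean ± SEM, n=3-4.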

Test [5] concerns HeLa. Briefly: Cytotoxicity against human HeLa cells assessed as reduction in cell viability at 2.5 uM after 48 hrs by Alamar blue staining based fluorescence assay relative to control. Format: functional. A digest of the protocol:
as §2

The test system of test [6] is HeLa. Briefly: Cytotoxicity against human HeLa cells assessed as reduction in cell viability at 5 uM after 48 hrs by Alamar blue staining based fluorescence assay relative to control. Format: functional. The essentials: as §2

For the molecule `C=C1C(=O)O[C@@H]2/C=C(/C)[C@H](O)C/C=C(\C)[C@@H](O)[C@H](OC(=O)/C(C)=C\C)[C@@H]12`, the Activity entry in test [1], in test [2] and in test [3] was “Dose-dependent effect” each time. The IC50 in test [1] was 36.2 µM.

With `COC(=O)c1cc(OC)c(CCc2c(OC)cc(C(=O)OC)cc2OC)c(OC)c1`, in test [1], the Activity result was “Dose-dependent effect” and the IC50 was found to be 46.5 µM.

As to `COc1cccc2c1C(=O)c1c(O)c3c(c(O)c1C2=O)C[C@@](O)(C(=O)CO)C[C@@H]3O[C@H]1C[C@H](N)[C@H](O)[C@H](C)O1` [DOXORUBICIN], the IC50 in test [1] was found to be 2.3 µM. The Activity in test [4] is recorded as 106.5%; in test [5], 50.8%; in test [6], 40%.

As for `COC(=O)c1cc(O)c(O)c(O)c1` [GALLIC ACID METHYL ESTER], in test [1], the Activity entry is “Dose-dependent effect” and the IC50 was 267 µM.
